Bioassay records deposited in PubChem BioAssay by several laboratories.
Only a selection was taken, and hits are over-represented in it overall.
BAP1 block – blocks human BAP1 ubiquitin-AMC hydrolysis; recombinant BAP1, Ub-AMC hydrolysis fluorescence kinetic; stronger effect = lower value; calls only at 20 µM; 72,000 compounds, 0.48% hits; AID 436;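 active means activity remaining at or below 50% of control, provided the compound also passes the data quality filters; inactive means the rest, including low values that fail the filters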
WNV protease inh – WNV NS2B-NS3 proteinase inhibition. WNV NS2B-NS3 protease, fluorogenic substrate Ex360/Em465; stronger effect = lower value. z-score (concentration not given with the values). 65,000 compounds, 0.18% hits. AID 577; in the data active means z-score below about -3
Target sequence (P06935 1371-1501 limits assumed): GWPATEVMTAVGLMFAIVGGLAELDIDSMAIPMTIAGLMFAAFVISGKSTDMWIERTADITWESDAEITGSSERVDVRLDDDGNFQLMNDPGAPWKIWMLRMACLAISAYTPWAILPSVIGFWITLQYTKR
Target sequence (P06935 1502-1679 limits assumed): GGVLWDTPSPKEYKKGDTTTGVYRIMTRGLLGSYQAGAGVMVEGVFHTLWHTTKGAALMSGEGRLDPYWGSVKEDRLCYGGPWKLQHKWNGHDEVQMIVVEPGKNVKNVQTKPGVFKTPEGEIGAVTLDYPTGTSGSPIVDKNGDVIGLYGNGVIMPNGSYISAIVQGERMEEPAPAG
TNAP act mid DEA – activates human TNAP at intermediate phosphate acceptor concentration | P05186 | purified TNAP, CDP-star luminescence, 100 mM DEA, 30 min; stronger effect = higher value; scale: 0 levamisole-inhibited, 1 vehicle-only enzyme | activation factor at 20 µM | 64,000 tested, under 10 active | AID 813;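 active means activation factor of at least 2 at 20 µM, relative to controls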
Ecoli WT expand – growth inhibitors of E. coli BW25113 wild type; OD600 absorbance; growth inhibition, % at 100 µM; 98,000 compounds, 0.15% hits;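 active means growth inhibition above about 50% at one test dose, limit read from the data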;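 further: growth measured after 20 h incubation at 37 °C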
Ecoli tolC – blocks growth of E. coli BW25113 tolC mutant. OD615. growth inhibition, % at 10 µM (by protocol). 65,000 compounds, 2.2% hits. AID 573;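 active means growth inhibition at or above a cutoff equal to the mean over every tested compound plus 3 SD, cut at about 60% in these data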;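 further: growth measured after 20 h incubation at 37 °C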
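Doses: one dose of 10 µM final / Material: E. coli BW25113 ΔtolC::kan, tolC deletion mutant strain / Buffer or medium: LB with kanamycin 50 µg/mL / Evaluation: percent growth inhibition / Detection: optical density read at 615 nm / Incubation: 37 °C, 20 h exposure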
Numbers stand for hits.

How did N#CCc1nc(CSc2nc3ccccc3o2)cs1 do in these assays?
BAP1 block: inactive; WNV protease inh: inactive; TNAP act mid DEA: inactive; Ecoli WT expand: inactive; Ecoli tolC: inactive

What do the screens show for `COc1ccc(CC(=O)Nc2ccc(-c3cn4ccc(C)cc4n3)cc2)cc1`?
Ecoli WT expand: inactive

What do the screens show for `CC(C)(C)c1ccccc1OCC(=O)NCc1ccco1`?
BAP1 block: inactive

What do the screens show for `Nc1cc(OC(=O)c2cccs2)nn1S(=O)(=O)c1ccccc1`?
BAP1 block: inactive; WNV protease inh: -8.1; TNAP act mid DEA: inactive; Ecoli WT expand: inactive; Ecoli tolC: inactive

What do the screens show for `COc1ccc2nc(N3CCC(O)CC3)c(C#N)cc2c1`?
BAP1 block: inactive; WNV protease inh: inactive; TNAP act mid DEA: inactive; Ecoli WT expand: inactive; Ecoli tolC: inactive

What do the screens show for `CCNc1nc(NC(C)C)nc(N(C#N)CCOc2ccc(Cl)cc2Cl)n1`?
BAP1 block: inactive; WNV protease inh: inactive; TNAP act mid DEA: inactive; Ecoli WT expand: inactive; Ecoli tolC: 75.3

How did CCNc1nc(SCc2ccccc2)nc(N2CCOCC2)n1 do in these assays?
BAP1 block: inactive; WNV protease inh: inactive; TNAP act mid DEA: inactive; Ecoli WT expand: inactive; Ecoli tolC: 65.8

Results for COC(=O)c1ccc(CSC2=NCN(CCO)CN2)cc1 ?
BAP1 block: inactive

How did Cc1ccccc1-c1nnc(NC(=O)Cc2ccccc2)s1 do in these assays?
BAP1 block: inactive

What do the screens show for `Cc1ccc(C)c(N2CCN(C(=O)c3cc4sccc4n3C)CC2)c1`?
BAP1 block: inactive; WNV protease inh: inactive; TNAP act mid DEA: inactive; Ecoli WT expand: inactive; Ecoli tolC: 76

How did CC(=O)c1ccccc1OCC(O)CN1CCN(C(c2ccccc2)c2ccccc2)CC1 (configuration not stated) do in these assays?
BAP1 block: inactive; WNV protease inh: inactive; TNAP act mid DEA: inactive; Ecoli WT expand: inactive; Ecoli tolC: 74.2

Results for Cc1ccc(C)c(N2CCN(C(=O)c3ccccc3Br)CC2)c1 ?
BAP1 block: inactive; WNV protease inh: inactive; TNAP act mid DEA: inactive; Ecoli WT expand: inactive; Ecoli tolC: 69

What do the screens show for `CCOC(=O)c1c(NC(=O)CN2CCCCC2)sc2c1CCN(C(=O)OCC)C2`?
BAP1 block: inactive; WNV protease inh: inactive; TNAP act mid DEA: inactive; Ecoli WT expand: inactive; Ecoli tolC: 96.0

How did O=C(c1ccccc1)N1CCN(C(=O)c2cc3ccccc3o2)CC1 do in these assays?
Ecoli WT expand: inactive

Results for Cc1cc(C)cc(Nc2cc(=O)n(C3CCCCC3)c(=O)[nH]2)c1 ?
BAP1 block: inactive; WNV protease inh: inactive; TNAP act mid DEA: inactive; Ecoli WT expand: inactive; Ecoli tolC: 83

What do the screens show for `Cc1nn(-c2ccccc2)c(OC(=O)c2cccs2)c1S(=O)(=O)c1ccccc1`?
BAP1 block: inactive; WNV protease inh: inactive; TNAP act mid DEA: inactive; Ecoli WT expand: inactive; Ecoli tolC: inactive

What do the screens show for `O=C(Cn1nc(Cl)nc1Cl)c1ccc2c(c1)OCCO2`?
BAP1 block: inactive; WNV protease inh: inactive; TNAP act mid DEA: inactive; Ecoli WT expand: 61.0; Ecoli tolC: inactive

How did Cc1cc(C)n(-c2nc(NCC(C)O)c3c4c(sc3n2)CCCC4)n1 (configuration not stated) do in these assays?
BAP1 block: inactive; WNV protease inh: inactive; TNAP act mid DEA: inactive; Ecoli WT expand: inactive; Ecoli tolC: 94.0

Results for Cc1cc(C)n(-c2ccc(C(=O)OCC(=O)NCc3ccco3)cc2)n1 ?
BAP1 block: inactive; WNV protease inh: inactive; TNAP act mid DEA: inactive; Ecoli WT expand: inactive; Ecoli tolC: inactive

Results for O=c1oc2cc(OCc3cccc(Cl)c3)ccc2c2c1CCCC2 ?
BAP1 block: inactive

How did CCOC(=O)c1cnc(-n2nc(C)cc2C)nc1Nc1ccc(N(C)C)cc1 do in these assays?
BAP1 block: inactive; WNV protease inh: inactive; TNAP act mid DEA: inactive; Ecoli WT expand: inactive; Ecoli tolC: 78

Results for Oc1ccccc1C=Nc1nc2ccccc2n1Cc1ccc(Cl)cc1 ?
BAP1 block: inactive

What do the screens show for `N=c1n(CCN2CCOCC2)c2ccccc2n1CC(=O)c1ccc(Cl)c(Cl)c1`?
BAP1 block: inactive; WNV protease inh: inactive; TNAP act mid DEA: inactive; Ecoli WT expand: inactive; Ecoli tolC: 80

What do the screens show for `CCn1cc(C(=O)Nc2nncs2)c(=O)c2cc(F)c(N3CCN(C(=O)c4ccco4)CC3)cc21`?
BAP1 block: inactive; WNV protease inh: inactive; TNAP act mid DEA: inactive; Ecoli tolC: 100

What do the screens show for `Cc1cc(NS(=O)(=O)c2ccc(NC(=O)COc3ccccc3C(C)C)cc2)no1`?
BAP1 block: inactive; WNV protease inh: inactive; TNAP act mid DEA: inactive; Ecoli WT expand: inactive; Ecoli tolC: 62
